# From the RNAGym collection of RNA variant scans (doi:10.1126/science.aae0568)
# Variants at the floor of the assay were thinned out.
# B1: tRNA (parent)
# chain: GUUCCGUUGGCGUAAUGGUAACGCGUCUCCCUCCUAAGGAGAAGACUGCGGGUUCGAGUCCCGUACGGAACG
# Variants of: B1
# Test: yeast fitness relative to wild type (ratio to wild type); higher = fitter; tRNA-Arg(CCU), competitive growth, 37 C, YPD
# In short: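 Start and end populations of a pooled competition were compared by 100-nucleotide paired-end sequencing of gene amplicons. The Saccharomyces cerevisiae strains carried tRNA-Arg(CCU) gene variants at the native genomic locus, synthesised with a 3% per-site mutation rate at 69 sites, and competed in YPD at 37°C for 24 hours in six parallel replicates. Darwinian fitness relative to wild type was based on the change in genotype frequencies. Genotypes required ≥ 100 starting reads, and estimates < 0.5 were set to 0.5.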
row,Variant,yeast fitness
1,C4U C27G C33U A57G,≤ 0.5
2,A45C A57U,0.682
3,C5G G23A C60U C62G,≤ 0.5
4,G6A C30A G39A U47A G63C,≤ 0.5
5,C22A C27G A36G,≤ 0.5
6,U16A C30G A57U,≤ 0.5
7,C62U C66U G67A,0.52
8,C5G A20G G58C,0.648
9,G12A C33A,0.644
10,C5U U13A C46A C62U C66U,≤ 0.5
11,A21U C29G,0.561
12,A15G C34U A40U,≤ 0.5
13,C4A G6A U28G A37G,0.738
14,C4A U8C A14U A20C U28G,0.54
15,U35G C62U,0.7
16,A15U U26A C55A A70C,≤ 0.5
17,U8A C24U U47C,0.575
18,A14G U35G A37U,≤ 0.5
19,G10C A20G C24U G38C U53G,≤ 0.5
20,A42U G48A A65U,0.706
21,A14U U54C C62U G68C,≤ 0.5

row,Variant,yeast fitness
1,U7G A20C G41A G50A C60U C66G,≤ 0.5
2,C4U G9A A15U A20C C27A C61G A65C,≤ 0.5
3,U26A C46A C62G,0.797
4,C27U A69U,1.02
5,C5A C34G C49G U64C,≤ 0.5
6,G6C C22G C27G A45U A57G A70G,≤ 0.5
7,C31G A40U C60G G67A,≤ 0.5
8,G52A A70U,0.767
9,G23C C60G C61U G68A,≤ 0.5
10,C22G C29G A42C A45C C61G A69U,≤ 0.5
11,C29U G44C,0.825
12,C5U G44C A45U,0.657
13,U3A G56C G67C,0.573
14,C4G C11A U19C G23C U47C,0.663
15,G9A A45U G48A G56A,0.701
16,A36C A45C C49U C55G C62A G68A,≤ 0.5
17,A20U C31U C62A A69U,≤ 0.5
18,A20G C33G G56A A65C,≤ 0.5
19,U8G A43C C61U,≤ 0.5
20,C11A A42C C46G C60A,≤ 0.5
21,U7C A20G C61U,0.587

row,Variant,yeast fitness
1,C11G A70C,0.776
2,C30G C33U C49U G56A,≤ 0.5
3,U8A G25A C29G A37C A65U,≤ 0.5
4,U2C C11G A37G G51C A57G,0.632
5,U8G C55U,0.569
6,C5U G48A C55U C66U,0.521
7,U7A A14C G25A C30G C49U,0.557
8,G12A C33U A36C G51C A57U,≤ 0.5
9,A20U U32G U35A C62U A69C,≤ 0.5
10,C27A U54C C66A,≤ 0.5
11,A15G A70G,0.999
12,A14G C24U A57G,0.639
13,U53A C60G,0.617
14,C4A C5A C34A C46U A65C,≤ 0.5
15,C22U G25C U28C A36G G51A,≤ 0.5
16,C31A G39C C66U,≤ 0.5
17,C24G G41A C46U A65G,≤ 0.5
18,A14C A43U C61U,≤ 0.5
19,C4G G17C C33G U59C,≤ 0.5
20,G10C G25A U64C,≤ 0.5
21,G39A A42G C66U,≤ 0.5

row,Variant,yeast fitness
1,U7G C34G A36C C62G G68C,≤ 0.5
2,C30U U35A C62A,≤ 0.5
3,U2C C24G C33G U53C C55U A70G,≤ 0.5
4,C29U C61U G63C,≤ 0.5
5,U35A C46G C49U,0.527
6,U8C G9A A20C G68C,0.527
7,G6C C30A A45G C55G A57U C62G,≤ 0.5
8,A36G A70U,0.832
9,C4A C5U U19A A42G,≤ 0.5
10,A14U A15G A21C G56A C62U A65U,0.554
11,C11U A15G C27G,0.544
12,U13A C22A A36U,≤ 0.5
13,C5U G23A G25C,0.65
14,C5G G48C A69U,0.587
15,A40C A43G C61G C66U,0.683
16,C4U U13G C29U C34U,≤ 0.5
17,A14U U35C A37U,≤ 0.5
18,U8C C11U C27A C30G C46U U47A,0.603
19,C29A A57G U64A,≤ 0.5
20,C5G C34G C49U G50A,≤ 0.5
21,C5G G50A,0.835
